Results taken from PMC3329872 (Bioorganic & medicinal chemistry letters, 2012).
“And” between values parts separate entries of the source, which are not always exact repeats. Equal values may be shown once. “Also recorded” adds a separate entry of the source. Read-outs that look alike come from different tables or passages of the source.

Columns and labels:
[1] = biological target: T1, trypsin (Bos taurus, UniProt P00760); test: Trypsin enzymatic inhibition assay; assay type: biochemical
T1 sequence (P00760 24-246): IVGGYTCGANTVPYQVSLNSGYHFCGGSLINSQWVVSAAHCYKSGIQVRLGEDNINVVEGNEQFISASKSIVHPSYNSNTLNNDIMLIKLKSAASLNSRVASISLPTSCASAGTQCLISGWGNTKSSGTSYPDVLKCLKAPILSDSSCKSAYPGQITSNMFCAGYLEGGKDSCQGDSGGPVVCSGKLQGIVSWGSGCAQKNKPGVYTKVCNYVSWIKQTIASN
Procedure, shortened: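 Chromogenic substrate level was chosen from the Km determination. Rate of absorbance change at 405 nm was recorded immediately after enzyme addition. Velocities at various inhibitor concentrations were fitted to a 4-parameter logistic equation.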

[2] = tested on: U87 glioma cells; test: Cell death assay: lactate dehydrogenase; assay type: cell-based; details: LDH assay, human U87 glioma cells; concentration and time given in the cell
Procedure, shortened: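 U87 glioma cells plated at ten thousand per well and exposed to test compound for 24–48 h at 37°C, 5% CO2. Cell death read as cytosolic LDH released from dying cells, measured with a commercial LDH kit per the manufacturer's protocol.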

[3] = biological target: T2, plasmin (Homo sapiens, UniProt P00747); details: read-out: plasmin IC50; cited from earlier work
[4] = tested on: human malignant glioma cells; details: cited from earlier work
[5] = biological target: tPA (Homo sapiens, UniProt P00750); details: read-out: tPA IC50; cited from earlier work
[6] = biological target: T2, plasmin; test: Plasmin enzymatic inhibition assay; assay type: biochemical
[7] = read-out: Plasmin IC50, 22°C, pH 7.4, substrate tosyl-Gly-Pro-Lys-pNA

T2 sequence (P00747 581-810 limits assumed, species assumed): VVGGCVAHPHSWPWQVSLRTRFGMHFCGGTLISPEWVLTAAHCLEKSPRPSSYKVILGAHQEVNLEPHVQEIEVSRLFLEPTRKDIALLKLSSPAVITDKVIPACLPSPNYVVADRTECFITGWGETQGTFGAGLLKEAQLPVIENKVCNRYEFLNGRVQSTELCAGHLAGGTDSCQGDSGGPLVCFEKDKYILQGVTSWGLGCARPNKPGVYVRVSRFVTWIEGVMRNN
T2 sequence (P00747 97-580 partner limits assumed, species assumed): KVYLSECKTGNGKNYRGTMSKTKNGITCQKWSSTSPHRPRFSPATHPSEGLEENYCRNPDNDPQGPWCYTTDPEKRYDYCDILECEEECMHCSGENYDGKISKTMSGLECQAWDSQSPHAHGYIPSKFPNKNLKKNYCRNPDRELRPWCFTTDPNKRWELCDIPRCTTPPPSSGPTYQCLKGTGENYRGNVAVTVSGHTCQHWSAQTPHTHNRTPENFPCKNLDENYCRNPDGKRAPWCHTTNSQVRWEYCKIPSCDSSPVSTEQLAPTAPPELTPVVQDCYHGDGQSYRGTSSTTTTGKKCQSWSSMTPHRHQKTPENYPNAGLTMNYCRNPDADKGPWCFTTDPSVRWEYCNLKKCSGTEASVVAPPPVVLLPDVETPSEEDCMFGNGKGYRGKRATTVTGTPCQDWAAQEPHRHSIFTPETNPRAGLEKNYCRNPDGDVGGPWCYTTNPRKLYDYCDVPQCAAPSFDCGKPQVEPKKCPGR
Chain of tPA (P00750 36-562, species assumed): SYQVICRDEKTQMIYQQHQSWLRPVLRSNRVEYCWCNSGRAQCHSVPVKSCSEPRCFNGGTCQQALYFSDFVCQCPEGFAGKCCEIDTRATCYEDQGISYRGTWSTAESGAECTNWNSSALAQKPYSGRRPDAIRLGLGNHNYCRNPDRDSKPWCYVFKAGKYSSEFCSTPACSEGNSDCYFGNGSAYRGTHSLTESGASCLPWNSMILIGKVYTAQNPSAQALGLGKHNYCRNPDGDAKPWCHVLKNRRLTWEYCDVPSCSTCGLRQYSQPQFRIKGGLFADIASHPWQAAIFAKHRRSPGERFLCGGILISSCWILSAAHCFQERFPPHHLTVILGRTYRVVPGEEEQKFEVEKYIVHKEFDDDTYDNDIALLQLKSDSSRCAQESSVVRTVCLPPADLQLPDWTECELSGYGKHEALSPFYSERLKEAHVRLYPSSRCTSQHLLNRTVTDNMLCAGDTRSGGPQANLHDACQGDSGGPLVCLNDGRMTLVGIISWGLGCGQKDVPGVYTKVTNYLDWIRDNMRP

| Compound | IC50 [1] | IC50 [6] | IC50 [6, 7] | Cytoxicity [2] | IC50 [3] | concentration causing caspase-independent, non-apoptotic cell death [4] | IC50 [5] |
| --- | --- | --- | --- | --- | --- | --- | --- |
| N=C(N)c1nc(Cl)c(NCC(=O)OCc2ccccc2)nc1N [Compound 11] | > 250 µM |  |  | cytotoxic and 50% cytotoxic at 250μM by 72h |  |  |  |
| N/C(=N\O)c1nc(Cl)c(NCC(=O)O)nc1N [Compound 8] | > 250 µM |  |  | Not cytotoxic |  |  |  |
| N/C(=N\O)c1ncc(NCC(=O)O)nc1N [Compound 8-H] | > 250 µM | 230 µM |  | Not cytotoxic |  |  |  |
| N=C(N)c1nc(Cl)c(NCC(=O)O)nc1N [Compound 2] | > 250 µM |  | > 250 µM | do not demonstrate glioma cytotoxicity; also recorded: Not cytotoxic |  |  |  |
| NC(=O)c1nc(Cl)c(NCC(=O)OCc2ccccc2)nc1N [Compound 12] | > 250 µM |  | > 150 µM | Not cytotoxic |  |  |  |
| NC(N)=NC(=O)c1nc(Cl)c(NCC(=O)OCc2ccccc2)nc1N [Compound 14] | > 250 µM |  |  | cytotoxic and 50% cytotoxic at 100μM by 24h |  |  |  |
| N/C(=N\O)c1nc(Cl)c(NCC(=O)OCc2ccccc2)nc1N [Compound 7] | > 250 µM |  |  | Not cytotoxic |  |  |  |

Continued, in another order:

| IC50 [1] | IC50 [6] | IC50 [6, 7] | Compound | Cytoxicity [2] | IC50 [3] | concentration causing caspase-independent, non-apoptotic cell death [4] | IC50 [5] |
| --- | --- | --- | --- | --- | --- | --- | --- |
| > 250 µM |  |  | NC(N)=NC(=O)c1ncc(NCC(=O)O)nc1N [Compound 1-H] | Not cytotoxic |  |  |  |
| > 250 µM |  |  | N=C(N)NC(=O)c1nc(Cl)c(N)nc1N [amiloride, 3,5 diamino-6-chloro-N-(diaminomethylene) pyrazinecarboximide] | 50% cytotoxic at 250μM by 24h | > 1000 µM | ~ 200 μM | > 1000 µM |
| > 250 µM |  |  | N=C(N)NC(=O)c1nc(Cl)c(NCC(=O)O)nc1N [Compound 1] | do not demonstrate glioma cytotoxicity; also recorded: Not cytotoxic |  |  |  |
| > 250 µM |  |  | N=C(N)c1ncc(NCC(=O)O)nc1N [Compound 2-H] | Not cytotoxic |  |  |  |
